Measurements from different studies.
Compare with care: the assays were run in different laboratories.

C=CS(=O)(=O)c1ccc(Nc2nc(OCC3CCCCC3)c3nc[nH]c3n2)cc1 — Tmax (male BALB/c mouse, plasma; intravenous, 20 mg/kg, single dose): 4.8 min
CCOc1ccc(N(C)S(=O)(=O)c2cc(Cl)sc2C(=O)Nc2cc(Cl)cc(C(=O)O)c2)cc1OC — Tmax (male C57BL/6 mouse, brain; intraperitoneal, 10 mg/kg): 15 min
Cn1cc(Nc2nc(N)nc(-c3cccc(-n4ccc5cc(C6CC6)cc(F)c5c4=O)c3CO)n2)cn1 — Cmax (human, plasma; oral, 600 mg, single dose, fasted, suspension): 5360 ng/mL
CC(C)n1c(Nc2cccnc2)nc2cnc(Nc3ccc(N4CCN(C)CC4)cc3)nc21 — Cmax (male human, plasma; oral, 150 mg, single dose): 76.1 ng/mL
Nc1ncn([C@H]2C[C@H](O)[C@@H](CO)O2)c(=O)n1 — Tmax (female C57BL/6 mouse, plasma; intravenous, 0.4 mg/kg): 4.98 min
CNC(=O)n1ccc2cc(Oc3ccnc(NC(=O)c4ccc(C5CCN(CCO)CC5)cc4)c3)c(OCCOC)cc21 — Cmax (human, plasma; oral, 35 mg, healthy volunteers): 7.28 ng/mL
CCN1CCN(Cc2ccc(NC(=O)c3ccc(C)c(NC(=O)c4cncc(-c5cccs5)c4)c3)cc2C(F)(F)F)CC1 — Tmax (mouse, plasma; intraperitoneal, 10 mg/kg, single dose): 30 min
COc1ccc([C@@H](O)c2cc(-c3ncnc4cc(N5CCOCC5)ccc34)c(F)cc2Cl)nn1 — Cmax (human, plasma; oral, 250 mg, single dose, patients): 2380 ng/mL
CC(C)NCC(O)COc1cccc2ccccc12 (centres unmarked) — efflux ratio (Caco-2; 5 µM, 2 h): 0.72
CN1CC[C@@H](c2c(O)cc(O)c3c(=O)cc(-c4ccc(C(F)(F)F)cc4Cl)oc23)[C@@H]1CO — Cmax (human, plasma; oral, 200 mg, patients): 398 ng/mL
Cl.[2H]C([2H])([2H])CC(=O)c1cnc(NC(=O)C2CC2)cc1Nc1cccc(-c2ncn(C([2H])([2H])[2H])n2)c1OC — Cmax (human, plasma; oral, 10 mg, multiple doses, once daily, fasted): 99.5 ng/mL
